TRPC6 activator – activators of mouse TRPC6 channel; B-score at 10 µM; HEK293-TRPC6 membrane potential dye fluorescence; active compounds read high; Q61143; hit rate 0.13% among 310,000; AID 2550;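 active means B-score of the integrated fluorescence ratio above library mean plus 3 SD, and starting fluorescence ratio within library mean plus 5 SD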;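 further: higher score means more depolarization so channel activation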
TRPC4 inh – inhibitors of mouse TRPC4 channel; Q9QUQ5; HEK293 TRPC4beta/mu-opioid, DAMGO-evoked Fluo4 calcium flux; active compounds read low; B-score at 10 µM; hit rate 0.39% among 300,000;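 active means B-score over 3 SD under the library average, no early fluorescence shift, positive overall ratio signal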
Target sequence (Q9QUQ5 whole entry, looked up): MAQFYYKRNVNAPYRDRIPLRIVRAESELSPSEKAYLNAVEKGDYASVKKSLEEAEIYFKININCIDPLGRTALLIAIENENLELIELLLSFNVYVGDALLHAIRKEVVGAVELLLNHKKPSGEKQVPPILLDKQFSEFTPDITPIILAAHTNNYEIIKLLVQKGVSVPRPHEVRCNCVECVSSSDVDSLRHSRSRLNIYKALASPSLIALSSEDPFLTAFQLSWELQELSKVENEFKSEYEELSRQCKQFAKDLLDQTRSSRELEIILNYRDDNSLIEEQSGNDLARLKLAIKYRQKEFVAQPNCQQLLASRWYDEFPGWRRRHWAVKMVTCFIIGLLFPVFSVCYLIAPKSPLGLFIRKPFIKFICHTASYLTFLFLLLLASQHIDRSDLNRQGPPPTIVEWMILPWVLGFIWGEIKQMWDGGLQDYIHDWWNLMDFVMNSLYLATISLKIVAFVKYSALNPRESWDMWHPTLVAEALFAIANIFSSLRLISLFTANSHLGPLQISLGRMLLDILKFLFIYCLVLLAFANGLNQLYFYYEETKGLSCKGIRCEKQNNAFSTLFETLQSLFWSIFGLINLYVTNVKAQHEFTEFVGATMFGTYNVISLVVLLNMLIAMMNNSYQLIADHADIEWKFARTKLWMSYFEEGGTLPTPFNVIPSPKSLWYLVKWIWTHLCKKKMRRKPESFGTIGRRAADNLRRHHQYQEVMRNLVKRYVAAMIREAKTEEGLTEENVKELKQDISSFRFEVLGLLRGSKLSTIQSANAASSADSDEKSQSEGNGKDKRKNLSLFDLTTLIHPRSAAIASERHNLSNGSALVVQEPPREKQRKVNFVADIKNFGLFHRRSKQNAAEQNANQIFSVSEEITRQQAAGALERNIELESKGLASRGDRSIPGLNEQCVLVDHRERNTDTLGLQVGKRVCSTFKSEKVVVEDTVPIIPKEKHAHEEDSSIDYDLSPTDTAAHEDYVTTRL
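Test system – stable TRPC4beta/mu-opioid receptor HEK293 cells · Probe or stimulus – DAMGO, a submaximal dose followed by a maximal one · Dosing – one concentration per compound · Signal – Fluo4 calcium fluorescence by kinetic imaging, 5 s 1 Hz baseline · Evaluation – per-well B score of integrated baseline-normalized Fluo4 ratio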
TRPC4 potent – allosterically enhances the mouse TRPC4 cation channel | Q9QUQ5 | HEK293 TRPC4beta/mu-opioid, DAMGO EC20, Fluo-4 Ca2+ flux; active compounds read high | hit rate 0.42% among 310,000 | AID 2227 | B-score at 10 µM;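 active means B-score of calcium response area above 5 SD of library B-scores, with initial fluorescence ratio within 5 SD of library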;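 further: B-score of integrated fluorescence ratio over time as area under calcium response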
TRPC6 inhibitor – blocks the mouse TRPC6 cation channel; B-score at 10 µM; HEK293-TRPC6, membrane potential dye, ACh-evoked depolarization; active compounds read low; Q61143; hit rate 1.1% among 310,000;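 active means B-score under library mean minus 3 SD, initial fluorescence not abnormally high, positive integrated signal ratio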;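 further: B-score derived from integrated fluorescence ratio over the kinetic read; more negative B-score means stronger inhibition of depolarization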
TRPC4 act – activators of mouse TRPC4 channel. HEK293 TRPC4beta/mu-opioid, Fluo4 calcium fluorescence; active compounds read high. hit rate 0.49% among 310,000. B-score at 10 µM;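 active means B-score above 5 SD of library B-scores, and initial fluorescence ratio not above library mean plus 5 SD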;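 further: positive B-score marks a calcium rise read as TRPC4 activation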
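Assay system: HEK293 stable line with TRPC4beta plus mu-opioid receptor; schedule: 45 min room-temperature Fluo4 loading, 110 s read; technique: kinetic Fluo4 calcium fluorescence; evaluation: integrated baseline-normalised fluorescence ratio, converted to per-well B score; controls: buffer (low) and maximal DAMGO (high)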
TRPC4 sel inh 2 – second selectivity test of TRPC6 inhibitors: effect on mouse TRPC4; hit rate 42% among 920; shares compounds with TRPC6 inhibitor; AID 2776; inhibition, % at 10 µM; HEK293 TRPC4/MOR, membrane potential dye fluorescence; channel activated by saturating DAMGO dose;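 active means compounds whose fluorescence signal differed from control wells by over 3 SD, either direction, in both duplicate plates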
TRPC4 spec – selectivity of TRPC6 inhibitors: effect on mouse TRPC4. shares compounds with TRPC6 inhibitor. HEK293 TRPC4/mu-opioid, membrane potential fluorescence. activity change, negative = inhibition, % at 10 µM. hit rate 61% among 920. AID 2777;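 active means rise or fall in signal beyond 3 SD of buffer-only wells in both replicate plates, either sign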;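 further: integrated kinetic ratio of fluorescence range over baseline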
HEK293 MPD ctr 2-1 – parental HEK293 nonspecific activity of TRPC6 inhibitors, second screen; hit rate 31% among 920; parental HEK293 membrane potential dye fluorescence; maximal acetylcholine challenge after compound addition; signal change vs control, % at 10 µM; shares compounds with TRPC6 inhibitor;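 active means membrane potential signal moving either way by over 3 SD of the maximum-effect control, in both duplicate plates, meaning non-specific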
HEK293 MPD ctr-1 – parental HEK293 nonspecific activity of TRPC6 inhibitors | shares compounds with TRPC6 inhibitor | parental HEK293 membrane potential dye fluorescence | membrane potential signal change, % at 10 µM | hit rate 60% among 920 | AID 2780;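 active means membrane potential signal shifting up or down by more than 3 SD of buffer-only wells, on both duplicate plates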
HEK293 MPD ctr-2 – parental HEK293 nonspecific activity of TRPC6 modulators | shares compounds with TRPC6 inhibitor | membrane potential dye fluorescence | membrane potential signal change, % at 10 µM | hit rate 51% among 2,400;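 active means membrane potential signal moves up or down beyond 5 SD from buffer-only wells, on both duplicate plates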
HEK293 MPD ctr 2-2 – second check of TRPC6 modulator effects in parental HEK293 cells | hit rate 14% among 2,400 | membrane potential dye fluorescence; after compound, maximal acetylcholine stimulation | shares compounds with TRPC6 inhibitor | AID 488926 | inhibition, % at 10 µM;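 active means membrane potential signal drops by more than 5 SD from the mean control signal, in both duplicate plates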;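 further: plate controls were acetylcholine ECmax control wells for no effect and buffer only wells for full effect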
TRPC4 ctr mod – selectivity of TRPC6 modulators against mouse TRPC4. AID 488927. percent change from control (negative = decrease, positive = increase), % at 10 µM. HEK293 TRPC4/mu-opioid, membrane potential fluorescence. shares compounds with TRPC6 inhibitor. hit rate 69% among 2,400;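 active means membrane potential signal moved up or down beyond 5 SD of buffer control wells, in both duplicate plates, actives on both sides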;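 further: plate controls were assay buffer wells for no effect and DAMGO maximal-effect wells for full effect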
TRPC4/MOR inh 2 – second selectivity test of TRPC6 modulators against mouse TRPC4; shares compounds with TRPC6 inhibitor; HEK293 TRPC4/mu-opioid, membrane potential dye fluorescence; stimulated with maximal-effect DAMGO; inhibition, % at 10 µM; hit rate 55% among 2,400;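 active means drop in membrane potential signal beyond 5 SD of the control wells in both duplicate plates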;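 further: TRPC4 counter screen for TRPC6 hits run under conditions tuned for TRPC6 not TRPC4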
TRPC6 inh conf – mouse TRPC6 inhibitor confirmation | HEK293-TRPC6, membrane potential dye, ACh-evoked depolarization | shares compounds with TRPC6 inhibitor | hit rate 43% among 3,300 | inhibition, % at 10 µM;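 active means fluorescence ratio falls more than 5 SD below the full-stimulation control mean, in both duplicate runs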;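 further: integrated fluorescence ratio of peak minus minimum over baseline after agonist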
TRPC6 act conf – mouse TRPC6 activator confirmation; shares compounds with TRPC6 inhibitor; HEK293-TRPC6 membrane potential dye fluorescence, FDSS; activation, % at 10 µM; hit rate 11% among 2,800; AID 488961;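 active means ratio signal rise beyond 5 SD above unstimulated control wells' mean, seen in both duplicate runs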;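 further: plate controls were buffer EC0 wells for no effect and acetylcholine ECmax response for full effect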
Starred values were filed as active, the others as inactive; i = inactive; nt = not tested or not shown; + = active, no number. Rows were chosen to be rich in hits. Some 2.3% of all compounds tested hit in one or more screens of this group.

SMILES	TRPC6 activator	TRPC4 inh	TRPC4 potent	TRPC6 inhibitor	TRPC4 act	TRPC4 sel inh 2	TRPC4 spec	HEK293 MPD ctr 2-1	HEK293 MPD ctr-1	HEK293 MPD ctr-2	HEK293 MPD ctr 2-2	TRPC4 ctr mod	TRPC4/MOR inh 2	TRPC6 inh conf	TRPC6 act conf
CN1CCN(c2ccc(NC(=O)c3ccc(Oc4ccccc4)cc3)cc2)CC1	i	i	i	-6.2*	i	nt	nt	nt	nt	i	i	i	58%*	48%*	i
Cc1ccc(N=Nc2c(N)n[nH]c2N)cc1	i	i	i	i	i	nt	nt	nt	nt	nt	nt	nt	nt	nt	nt
CN(C(=O)c1ccc2c(c1)OCO2)C1CCS(=O)(=O)C1 (stereo not drawn)	i	i	i	i	i	nt	nt	nt	nt	nt	nt	nt	nt	nt	nt
CO/N=C/c1cccn1-c1nccc(N(C)C)c1C#N	i	i	i	i	i	nt	nt	nt	nt	nt	nt	nt	nt	nt	nt
Oc1ccc(-c2nc3ccccc3s2)c(O)c1	i	i	i	-5.4*	i	nt	nt	nt	nt	i	i	i	i	i	i
COc1ccc(CN(C)C(=O)C23CC4CC(CC(Cl)(C4)C2)C3)c(OC)c1OC	i	i	i	i	i	nt	nt	nt	nt	nt	nt	nt	nt	nt	nt
CCNc1oc(-c2cccc3ccccc23)nc1C#N	i	i	i	i	i	nt	nt	nt	nt	nt	nt	nt	nt	nt	nt
COc1ccccc1CCC(=O)Nc1cccc(S(=O)(=O)N2CCCC2)c1	i	i	i	i	i	nt	nt	nt	nt	nt	nt	nt	nt	nt	nt
Cn1c(=O)c2c(nc(N3CCCCCC3)n2Cc2cccc3ccccc23)n(C)c1=O	i	i	13*	-8.8*	i	i	i	i	i	nt	nt	nt	nt	i	i
O=C(N/N=C/c1sc2ccccc2c1O)c1cccc2ccccc12	22*	i	i	i	45*	nt	nt	nt	nt	834%*	+	121%*	42%*	nt	251%*
CCOc1ccccc1CSc1nc2ccccc2[nH]1	i	i	i	-5.8*	i	nt	nt	nt	nt	i	i	i	i	i	i
COCCNc1c2c(nc3ccccc13)CCC2	i	-6*	i	-5.2*	i	nt	nt	nt	nt	-144%*	i	-26%*	52%*	46%*	i
